Compound activity as filed in PubChem.
TAAR1 agonist: human TAAR1 agonism. Q96RJ0. CHO RD-HGA16 TAAR1, Fluo-8 calcium fluorescence; vehicle wells 0%, saturating PEA agonist 100%. activation, % at 3 µM. 360,000 tested, 0.99% active;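 active = activation above the mean activation of all test compounds in the run plus 3 SD, cut at about 38% in these data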
Target sequence (Q96RJ0 whole entry, looked up): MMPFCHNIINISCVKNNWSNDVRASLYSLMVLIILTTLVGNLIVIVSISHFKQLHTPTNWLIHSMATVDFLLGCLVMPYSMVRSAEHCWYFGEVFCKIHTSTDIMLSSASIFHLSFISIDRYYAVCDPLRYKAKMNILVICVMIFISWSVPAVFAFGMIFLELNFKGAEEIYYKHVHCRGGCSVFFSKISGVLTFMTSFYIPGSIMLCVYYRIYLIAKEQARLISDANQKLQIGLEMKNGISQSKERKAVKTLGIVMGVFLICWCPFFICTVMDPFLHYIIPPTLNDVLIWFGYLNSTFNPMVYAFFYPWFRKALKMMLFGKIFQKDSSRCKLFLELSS
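Repeats: no replicates (n 1) | Material: CHO-derived RD-HGA16 cells with stable Gα16 and human TAAR1 | Technique: Kinetic Fluo-8 calcium fluorescence | Schedule: 17-24 h seeding, 75 min 37 °C dye, 30 min RT | Evaluation: % activation from peak over basal fluorescence ratio, DMSO-to-PEA scaled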
TAAR1 antagonist: human TAAR1 antagonism. inhibition, % at 3 µM. Q96RJ0. 360,000 tested, 1.5% active. CHO RD-HGA16 TAAR1, Fluo-8 calcium fluorescence, antagonist;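 active = inhibition above a per-plate cutoff, the mean inhibition of test compounds on that plate plus 3 SD, cut at about 49% in these data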
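Assay system: CHO-derived RD-HGA16 cells stably expressing human TAAR1 plus Gα16. Timing: 140 s kinetic read after compound, 140 s after agonist. Technique: kinetic Fluo-8 calcium fluorescence measurement. Measure: % inhibition of agonist calcium response.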
OXTR ag: agonists of human oxytocin receptor; 320,000 tested, 0.32% active; AID 2435; P30559; CHO-OTR cells, Fluo-8 calcium fluorescence; normalized: DMSO 0%, oxytocin 100%; activation, % at 3 µM;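 active = activation above the mean of all tested compounds plus 3 SD, cutoff set per screening run, cut at about 20% in these data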;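 also: peak over basal fluorescence ratio from a 100 s FLIPR kinetic read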
Target sequence (P30559 whole entry, looked up): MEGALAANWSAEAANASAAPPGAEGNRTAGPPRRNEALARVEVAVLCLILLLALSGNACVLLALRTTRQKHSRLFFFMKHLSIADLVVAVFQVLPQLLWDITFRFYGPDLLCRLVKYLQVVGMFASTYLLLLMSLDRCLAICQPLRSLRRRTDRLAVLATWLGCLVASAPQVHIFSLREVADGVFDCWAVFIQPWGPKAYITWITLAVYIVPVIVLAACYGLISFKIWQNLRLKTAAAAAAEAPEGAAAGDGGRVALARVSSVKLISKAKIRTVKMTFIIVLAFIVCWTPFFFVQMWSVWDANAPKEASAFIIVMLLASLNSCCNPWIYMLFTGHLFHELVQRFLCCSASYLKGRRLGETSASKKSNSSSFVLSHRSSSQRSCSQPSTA
V1aR counter: V1a receptor agonism, counter-screen for OXTR agonists | P37288 | CHO-V1R cells, Fluo-8 calcium fluorescence, agonist mode; 0% DMSO, 100% 3 nM vasopressin | activation, % at 3 µM | 320,000 tested, 0.25% active;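 active = activation above the mean activation of all tested compounds plus 3 SD, per screening run, cut at about 20% in these data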;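 also: signal is peak over basal fluorescence ratio across a 100 second FLIPR read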
OXTR potentiator: potentiators of human oxytocin receptor. CHO-OTR cells, Fluo-8 calcium fluorescence, potentiator mode; 0% = oxytocin EC15, 100% = EC100. activation, % at 3 µM. 320,000 tested, 0.061% active. AID 2445;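 active = activation above that plate's cutoff, the mean activation of tested compounds plus 3 SD, cut at about 6.6% in these data, passing the limit was not always enough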
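Material: human OTR in CHO cells. Compound: 3.0 µM, one dose. Timing: compound 6 min at room temperature before oxytocin, 100 s read. Evaluation: % activation of max/min ratio relative to oxytocin controls. Replication: single well per compound, singlicate. Signal: Fluo-8 calcium dye fluorescence.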
nonsel antag count: nonselective antagonist in TAAR1 antagonist counter-screen | counterscreen cell line, calcium fluorescence, antagonist mode | inhibition, % at 3 µM | 2,400 tested, 77% active | AID 651780 | shares compounds with TAAR1 antagonist; in the data active = inhibition above about 22%;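 also: CHO-Ga16 host cells stimulated with ATP at an EC80 level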
TAAR1 antag conf: human TAAR1 antagonism, confirmed; shares compounds with TAAR1 antagonist; 2,400 tested, 40% active; AID 651785; inhibition, % at 3 µM; TAAR1-expressing cells, fluorescence antagonist read-out; in the data active = inhibition above about 49%;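 also: CHO-Ga16 host cells challenged with agonist PEA near its EC80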
Ga16 nonsel ag: counter-screen for TAAR1 antagonists: nonselective Ga16 agonists; shares compounds with TAAR1 antagonist; Ga16-expressing cells, calcium fluorescence, agonist counterscreen; activation, % at 3 µM; 2,400 tested, 18% active; AID 651953; in the data active = activation above about 12%
TAAR1 ag counter: counter-screen for human TAAR1 antagonists: TAAR1 agonists | hTAAR1 cell line, fluorescence activation, agonist mode | AID 651955 | 2,400 tested, 2% active | activation, % at 3 µM | shares compounds with TAAR1 antagonist; in the data active = activation above about 37%;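 also: CHO cells stably expressing TAAR1 with calcium dye readout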
Numbers stand for hits; – = inactive; · = not tested or not shown. Shown are actives, neighbours in structure and some others; about 2.3% of the full set was active somewhere.

SMILES | TAAR1 agonist | TAAR1 antagonist | OXTR ag | V1aR counter | OXTR potentiator | nonsel antag count | TAAR1 antag conf | Ga16 nonsel ag | TAAR1 ag counter
CC1=C(C(=O)N2CCOCC2)CC(CC(=O)NCCCCc2ccccc2)C(=O)N1CCCN1CCCC1=O (centres undefined) | – | – | · | · | · | · | · | · | ·
COC(=O)[C@H](CCSC)NC(=O)NCc1cccs1 | – | 107.2 | – | – | – | – | – | – | –
Cc1ccc(C)c(-c2cc(C(=O)Nc3cccnc3)c3ccccc3n2)c1 | – | 61 | – | – | – | 25 | 49 | 13 | –
CC(C)(CO)NCC(O)COc1ccc2c(c1)CCC2 (centres undefined) | – | – | – | – | – | · | · | · | ·
O=C1NC[C@@H](c2ccccc2)OC(=O)[C@@H](Cc2ccc(F)cc2)CC/C=C/C[C@H]1CC(=O)N(CCO)Cc1ccccc1 | – | 59.4 | – | – | – | – | – | – | –
Cc1nc2ccccc2c(=O)n1CCc1ccccc1 | – | – | – | – | – | · | · | · | ·
CNC(=O)c1cccc(NC(=O)c2ccccc2OCc2ccccc2)c1 | – | 54 | – | – | – | – | – | – | –
O=C1NC[C@@H](c2ccccc2)OC(=O)[C@H](Cc2ccc(F)cc2)C/C=C\C[C@H]1CC(=O)N(CCO)Cc1ccccc1 | – | 68.2 | – | – | – | 30.4 | – | – | –
Fc1cccc(-c2c(-c3ccccc3)ncc3cc(F)ccc23)c1 | – | 72 | – | – | – | – | – | – | –
Cc1cc(Cl)ccc1OCC(=O)NCCOc1nc(N2CCOCC2)nc(N2CCOCC2)n1 | – | – | – | – | – | · | · | · | ·
COCCN1C[C@@H](CO)O[C@@H](n2cnc3c(NCc4cc(OC)c(OC)c(OC)c4)ncnc32)C1 | – | – | · | · | · | · | · | · | ·
Cc1ccc(C)c(S(=O)(=O)N2CCN(C(=O)Cc3sc(C)nc3-c3ccc(F)cc3)CC2)c1 | – | 59 | · | · | · | 23 | – | – | –
O=C(c1ccccc1)c1coc2c1C(=O)c1ccccc1C2=O | – | – | – | – | – | · | · | · | ·
COc1ccc2cc(C3=CC(=O)CC(C)(C)C3=O)ccc2c1 | – | 60.7 | · | · | · | 26.5 | – | – | –
Cc1c(C(=O)Nc2cccc([N+](=O)[O-])c2)csc1-c1ccccc1 | – | 81 | – | – | – | 37 | 54 | – | –
O=S(=O)(c1ccccc1)N1CCN(c2nc(-c3cccnc3)nc3ccccc23)CC1 | – | 69 | · | · | · | 26 | – | – | –
COc1ccc(-n2nnc3c(=O)n(Cc4ccccc4C)cnc32)cc1 | · | · | – | – | – | · | · | · | ·
CCN(CC)S(=O)(=O)c1ccc(S(=O)(=O)N(CC(=O)Nc2ccccc2)Cc2ccco2)cc1 | – | 62 | – | – | – | 31 | 53 | – | –
COc1cc(/C=C/c2nc(N)nc(-c3ccccc3O)n2)cc(OC)c1OC | – | – | – | – | – | · | · | · | ·
CCCCOc1ccc(C(=O)NCC(=O)NCCCn2nc(C)cc2C)cc1 | – | – | – | – | – | · | · | · | ·
C[C@H](CO)N1C[C@H](C)[C@@H](CN(C)C(=O)Nc2ccc3c(c2)OCO3)Oc2c(NC(=O)Nc3ccccc3)cccc2C1=O | – | 58 | – | – | – | 26 | – | – | –
CCCCN(C)C(=O)C(Cc1ccccc1)NS(=O)(=O)c1ccc2c(c1)c(=O)n(C)c(=O)n2C (centres undefined) | – | 66.7 | – | – | – | 30.7 | – | – | –
COc1ccccc1CCn1cnc(Cc2cccc(F)c2)c1C(C)C | – | – | · | · | · | · | · | · | ·
Cc1ccc(-c2nc(CSCC(=O)N3CCN(c4ccccn4)CC3)c(C)o2)cc1 | – | – | – | – | – | · | · | · | ·
CC(C)[C@H](NC(=O)c1ccc(Cl)c(Cl)c1)C(=O)N1CCC[C@H]1C(=O)NCc1ccccc1 | – | – | · | · | · | · | · | · | ·
SMILES | TAAR1 agonist | TAAR1 antagonist | OXTR ag | V1aR counter | OXTR potentiator | nonsel antag count | TAAR1 antag conf | Ga16 nonsel ag | TAAR1 ag counter
COc1ccccc1CCC(=O)OCC(=O)Nc1ccc2[nH]c(=O)[nH]c2c1 | – | – | – | – | – | · | · | · | ·
COC(=O)c1c(-c2ccc(OC)cc2)oc2ccc(-c3cc(OC)c(OC)c(OC)c3)cc12 | – | 58 | – | – | – | – | – | – | –
COc1ccc(S(=O)(=O)c2cnc3ccc(OC)cc3c2N2CCC3(CC2)OCCO3)cc1 | – | 72.0 | – | – | – | 25.5 | 50.1 | – | –
COC(=O)C1=NN(C(=O)c2ccccc2)C(O)(c2ccc([N+](=O)[O-])cc2)C1 (centres undefined) | – | – | · | · | · | · | · | · | ·
Cc1ccc(-n2cccn2)cc1 | – | – | – | – | – | · | · | · | ·
O=C(c1ccco1)N(CCC(c1ccccc1)c1ccco1)Cc1ccc(F)cc1 (centres undefined) | · | · | – | – | – | · | · | · | ·
O=C(O)C(Oc1ccc2c(-c3ccccc3)cc(=O)oc2c1)c1ccccc1 (centres undefined) | – | – | – | – | – | · | · | · | ·
CC1(C)CC(=O)C=C(C2CC2)C1=O | – | – | · | · | · | · | · | · | ·
O=C(NC(Cc1ccccc1)C(=O)N1CCc2ccccc2C1)c1ccccc1 (centres undefined) | – | 55 | – | – | – | 26 | – | – | –
COc1ccc(NC(C)=O)cc1NC(C)C(=O)Nc1ccc(S(=O)(=O)N2CCCCC2)cc1 (centres undefined) | – | 101 | – | – | – | – | – | – | –
O=C(CN1c2ccccc2Sc2ccccc21)NNC(=O)Nc1cccc(Cl)c1 | – | 58 | – | – | – | – | – | – | –
CCOc1ccccc1N(CC(=O)Nc1cccc(OC)c1)S(=O)(=O)c1ccccc1 | – | 52 | – | – | – | – | – | – | –
COc1ccc(Cl)cc1NC(=O)CN(C)C(=O)c1cc(-c2ccncc2)nc2ccccc12 | – | 74 | – | – | – | 42 | 53 | 15 | –
CC(NS(=O)(=O)c1ccccc1)C1CC2CCC1C2 (centres undefined) | – | – | – | – | – | · | · | · | ·
Cc1ccc(NC(=O)c2cc(-c3ccc(C)o3)nc3ccccc23)cc1 | – | 57 | – | – | – | 24 | – | – | –
